# HSV replic up – increases HSV replication in cells; HSV replication augmentation in cells, fold increase; maximum fold increase; 220,000 tested, 0.005% active; AID 1956; in the data active = maximum fold increase above about 1.5; tested in PC3 cells
# ABCG2 block – inhibitors of human ABCG2 transporter, ABCB1 counter-screen. Q9UNQ0. inhibition, % at 6.6 µM. 190,000 tested, 0.1% active. AID 1325. IgMXP3 cells, JC-1 efflux, flow cytometry;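 active = inhibition above 80%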;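 also: 0% = DMSO and 100% = nicardipine control wells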
#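 System: two drug-resistant human cell lines, ABCG2 and ABCB1; controls: nicardipine high and DMSO low controls; times: 10 min exposure at 25 °C with rotation, no wash; detection: flow cytometry of retained JC-1 fluorescence; read-out basis: percent efflux inhibition, scaled nicardipine 100% to DMSO 0%; doses: one concentration, 6.6 µM final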
# PKD1 kinase inh – blocks activity of human protein kinase D1; Q15139; inhibition, % (test concentration not listed); 200,000 tested, 0.056% active; PKD1 kinase fluorescence polarization assay; in the data active = inhibition above about 50%
# PHOSPHO1 inh – blocks human PHOSPHO1 phosphatase activity; 290,000 tested, 1.1% active; recombinant PHOSPHO1, absorbance phosphatase assay; Q8TCT1; inhibition, % at 13.3 µM; AID 1565; in the data active = inhibition above about 60%
# p47phox inh – blocks human p47phox regulatory protein of NADPH oxidases; P14598; p47phox/p22phox peptide binding, fluorescence polarization, 2 h; inhibition, % at 24.7 µM; 220,000 tested, 0.53% active; AID 1274;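 active = inhibition above about 30%, limit read from the data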;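 also: 0% = p47phox with labelled peptide and 100% = labelled peptide alone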
# Target sequence (P14598 whole entry, looked up): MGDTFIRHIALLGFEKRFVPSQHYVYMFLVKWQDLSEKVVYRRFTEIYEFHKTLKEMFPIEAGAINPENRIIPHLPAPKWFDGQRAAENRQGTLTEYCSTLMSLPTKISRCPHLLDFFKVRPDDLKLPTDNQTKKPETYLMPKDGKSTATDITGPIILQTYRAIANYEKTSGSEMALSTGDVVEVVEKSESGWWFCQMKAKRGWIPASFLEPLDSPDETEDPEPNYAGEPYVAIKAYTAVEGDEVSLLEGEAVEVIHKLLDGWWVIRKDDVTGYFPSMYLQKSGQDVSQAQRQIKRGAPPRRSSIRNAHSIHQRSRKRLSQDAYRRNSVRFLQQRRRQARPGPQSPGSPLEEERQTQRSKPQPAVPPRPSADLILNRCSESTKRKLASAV
# ABCB1 inh – blocks JC-1 efflux by human ABCB1 transporter; CCRF-Adr cells, flow cytometry; inhibition, % at 6.6 µM; 190,000 tested, 0.067% active; AID 1326; in the data active = inhibition above about 40%;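 also: 0% = vehicle and 100% = reference inhibitor; higher value means more JC-1 retained so stronger ABCB1 efflux block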
# * marks the source's active call; other numbers are inactive results; i = inactive; ? = inconclusive; / = not tested or not shown. This is a sample that favours compounds with a hit; in the whole collection about 1.6% have one here.
SMILES,HSV replic up,ABCG2 block,PKD1 kinase inh,PHOSPHO1 inh,p47phox inh,ABCB1 inh
O=C1CCCC(O)=C1N=Nc1ccc(C(=O)O)cc1,i,/,/,7,32*,/
COc1ccccc1NC(=O)CSc1ccc2nnc(-c3ccncc3)n2n1,i,2,-5,0,-2,0
COc1ccccc1-c1nn2c(-c3ccccc3Cl)nnc2s1,/,/,/,-5,/,/
CC1CCCC(NC(=O)COC(=O)c2ccccc2[N+](=O)[O-])C1C (stereo not drawn),i,3,0,20,43*,1
CCS(=O)(=O)c1ccc2oc(Nc3ccc(C(C)C)cc3)nc2c1,i,1,3,82*,8,0
O=C(NCCO)c1ccc2nc(-c3ccco3)c(-c3ccco3)nc2c1,i,0,-3,74*,-8,-1
Cc1ccc(Oc2ccc(OCC(=O)NC3CCS(=O)(=O)C3)cc2)cc1 (stereo not drawn),/,/,/,-4,/,/
O=C(CCN1C(=O)/C(=C/c2ccccc2Cl)SC1=S)NCCCN1CCOCC1,/,/,/,54,/,/
COc1cc(C(C(=O)NC2CCCC2)N(C(=O)c2snc(C(N)=O)c2N)c2ccccc2)cc(OC)c1OC (stereo not drawn),/,/,/,45,/,/
CCOC(=O)CSc1nnc(Cc2ccc(OC)cc2)n1-c1ccccc1,i,0,2,79*,5,0
Cc1ccccc1/C=N/n1c(-c2ccccn2)n[nH]c1=S,i,/,/,20,-4,/
FC(F)(F)c1cccc(CNC(=S)Nc2ccccc2)c1,i,1,-2,62*,4,0
CC[C@]1(O)CC2CN(CCc3c([nH]c4ccccc34)[C@@](C(=O)OC)(c3cc4c(cc3OC)N(C)[C@H]3[C@@](O)(C(N)=O)[C@H](O)[C@]5(CC)C=CCN6CC[C@]43[C@@H]65)C2)C1 (stereo partly drawn),i,/,/,/,/,/
CC[n+]1c(/C=C/Nc2ccccc2)oc2ccc(OC)cc21,i,1,2,28,-36,0
Cc1nc(Cc2nnc(SCc3nc(N)nc(Nc4ccccc4C)n3)o2)cs1,i,3,17,26,-5,1
O=C(OCCN1CCN(C2=NS(=O)(=O)c3ccccc32)CC1)c1cccc(Br)c1,/,/,/,25,/,/
Cc1ccc2[nH]c(C(=O)O)c(NC(=O)CN3CCN(c4cccc(C)c4C)CC3)c2c1,i,1,-2,57,-6,0
COc1ccc(NC(C)=O)cc1NC(=O)CSc1nnc(-c2cccnc2)n1C,i,6,0,14,0,1
Cc1nnc(SCC(=O)N2CCN(c3ccccc3)CC2)n(N)c1=O,i,1,-9,5,0,0
Cc1ccc(NC(=O)Nn2cnnc2)cc1Cl,/,/,/,41,/,/
CCOCc1cnc(C)nc1NCC(=O)c1c(C)n(C)c2ccc(OC)cc12,i,2,-3,92*,16,0
CCNC(=O)NC(=O)C(C)OC(=O)CNS(=O)(=O)c1c(Cl)cc(Br)cc1Cl (stereo not drawn),i,-2,-6,28,0,-1
CCCNC(=O)C1CCC(CNS(=O)(=O)c2cccc3nsnc23)CC1 (stereo not drawn),/,/,/,24,/,/
CCN1CCc2c(sc(NC(=S)NC(=O)c3ccc(Cl)cc3)c2C(N)=O)C1,?,/,/,67*,-23,/
Cc1cccc(NS(=O)(=O)c2cc(NC(=O)CC(=O)c3ccc([N+](=O)[O-])cc3)ccc2C)c1,i,-2,-1,39,35*,-1
SMILES,HSV replic up,ABCG2 block,PKD1 kinase inh,PHOSPHO1 inh,p47phox inh,ABCB1 inh
CC(C)(C)NC(=O)COc1ccc(CNn2nnnc2N)cc1,i,0,1,1,56*,0
NC(=O)c1cc(N)ccc1N1CCCC1,i,4,14,7,140*,0
COc1cc(NS(=O)(=O)c2ccc(C)cc2)ccc1-n1cnnn1,i,0,-7,-12,53*,0
COc1ccc(-c2cc3ccccc3oc2=O)cc1NC(=O)c1ccc(Br)o1,i,1,0,-10,41*,1
C/C(N)=C(/C#N)C(=O)CSc1nnc(Nc2c(C)cccc2C)s1,i,0,0,67*,-2,0
CC(C)NC(=O)c1ccc(C(C)C)cc1,i,/,/,25,8,/
O=C(NCCc1ccccc1Cl)C1CCC(=O)N(Cc2cccc(C(F)(F)F)c2)C1 (stereo not drawn),/,/,/,38,/,/
COc1ccc(-c2cc3ccccc3oc2=O)cc1NC(=O)c1ccc([N+](=O)[O-])o1,i,0,3,14,40*,0
CC(C)Sc1ccccc1C(=O)Nc1ccc2c(c1)n(C)c(=O)n2C,/,/,/,19,/,/
O=C(CCn1c(=S)[nH]c2cc3c(cc2c1=O)OCO3)N1CCc2ccccc2C1,/,51,0,66*,-16,0
CCCCCc1cc(=O)oc2c(C(CCN3CCCCC3)c3ccc4c(c3)OCO4)c(OC)cc(OC)c12 (stereo not drawn),i,/,/,45,-5,/
O=S(=O)(Nc1cc(Sc2cccc3cccnc23)c(O)c2ccccc12)c1ccccc1,i,3,-6,60*,14,1
CCC(C)(C)NC(=O)C(c1ccc(F)cc1)N(CCOC)C(=O)CCC(=O)Nc1nccs1 (stereo not drawn),/,/,/,24,/,/
Oc1[nH]c2ccccc2c1N=Nc1ncnc2c1oc1ccccc12,i,/,/,16,-16,/
CCOc1ccccc1NC(=O)CSc1nc2cc(O)ccc2c(=O)n1-c1ccc(OC)c(OC)c1,/,/,/,26,/,/
Cc1noc(C)c1CSc1nnc(-c2ccccc2)n1N,i,1,-3,97*,-19,0
CC(C)S(=O)(=O)c1csc(NC(=O)Nc2cc(Cl)ccc2Cl)c1Cl,i,/,/,46,-49,/
Cc1ccccc1NC(=O)COC(=O)c1ccc(S(C)(=O)=O)c([N+](=O)[O-])c1,i,24,6,60*,-1,2
COC(=O)c1ccc(CSc2nnc(Nc3ccc(OC)cc3)s2)o1,i,4,-8,71*,1,1
O=C(CCl)c1ccc(Cc2ncc(C(F)(F)F)cc2Cl)s1,i,-1,0,77*,-13,0
NC1=NC(c2ccccc2)N=C(Nc2ccccc2)N1 (stereo not drawn),i,/,/,14,-9,/
CC(Oc1ccccc1Cl)C(=O)Nc1ccccc1C(=O)N1CCOCC1 (stereo not drawn),/,/,/,46,/,/
CC1=Nc2ccc3ccccc3c2C1(C)C,/,1,-1,63*,-13,0
CCOc1nc2cnccc2n(CC(=O)Nc2cccc(C)c2)c1=O,/,/,/,1,/,/
Cc1nn(C(=O)c2cc([N+](=O)[O-])ccc2Cl)c(C)c1Br,/,/,/,26,/,/
CCC(C(=O)NCCC(C)C)n1ccc2cc(S(=O)(=O)N3CCCCC3)ccc21 (stereo not drawn),/,/,/,63*,/,/
COc1ccc(CC(=O)NCc2n[nH]c(=S)n2-c2cccc(C)c2)cc1,i,7,-1,1,-10,0

# Assay outcomes (PubChem)
